Source: ChEMBL document CHEMBL1921795, “Discovery, synthesis, and structure-activity relationship development of a series of N-4-(2,5-dioxopyrrolidin-1-yl)phenylpicolinamides (VU0400195, ML182): characterization of a novel positive allosteric modulator of the metabotropic glutamate receptor 4 (mGlu(4)) with oral efficacy in an …” (J Med Chem, 2011)
Calls of active or inactive are those of the source.

Legend:
[1] = test system: Rattus norvegicus; experiment: Oral bioavailability in Sprague-Dawley rat at 10 mg/kg by LC/MS analysis; assay type: ADME, organism-based; settings: in vivo
[2] = test system: Rattus norvegicus; experiment: Volume of distribution at steady state in Sprague-Dawley rat at 1 mg/kg, iv by LC/MS analysis; assay type: ADME, organism-based; set-up: dose 1 mg/kg, route intravenous; settings: in vivo
Method in brief: (§1)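 Male Sprague-Dawley rats (n=2, 250-300 g), carotid and jugular cannulated; 1 mg/kg iv via jugular catheter in 20% DMSO/80% saline. Arterial blood from pre-dose to 24 h, EDTA plasma analysed by LC/MS/MS; noncompartmental analysis of individual profiles.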

[3] = test system: Rattus norvegicus; experiment: Half life in Sprague-Dawley rat at 1 mg/kg, iv by LC/MS analysis; assay type: ADME, organism-based; set-up: dose 1 mg/kg, route intravenous; settings: in vivo; method in brief: as §1
[4] = test system: Rattus norvegicus; experiment: AUC (0 to 24 hrs) in Sprague-Dawley rat at 1 mg/kg, iv by LC/MS analysis; assay type: ADME, organism-based, Plasma; set-up: time < 24 hr, dose 1 mg/kg, route intravenous; settings: in vivo
Method in brief: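 Male Sprague-Dawley rats (n=2, 250-300 g) with carotid artery and jugular vein catheters, acclimated about one week, fed ad libitum. Dose given through the jugular catheter in 20% DMSO/80% saline at 1 mL/kg. Carotid blood drawn pre-dose and at 2, 7, 15, 30 min and 1, 2, 4, 7, 24 h into chilled EDTA tubes. Plasma measured by LC/MS/MS; parameters from noncompartmental analysis of individual profiles.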

[5] = test system: Rattus norvegicus; experiment: Cmax in Sprague-Dawley rat at 10 mg/kg, po by LC/MS analysis; assay type: ADME, organism-based; set-up: dose 10 mg/kg, route oral; settings: in vivo
[6] = test system: Rattus norvegicus; experiment: AUC (0 to 24 hrs) in Sprague-Dawley rat at 10 mg/kg, po by LC/MS analysis; assay type: ADME, organism-based, Plasma; set-up: time < 24 hr, dose 10 mg/kg, route oral; settings: in vivo
[7] = test system: Rattus norvegicus; experiment: Reversal of haloperidol-induced catalepsy in Sprague-Dawley rat at 56.6 mg/kg, po administered 60 mins after haloperidol-challenge measured after 30 mins; assay type: functional, organism-based; set-up: dose 56.6 mg/kg
Method in brief: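 Male Sprague-Dawley rats (275–300 g). Haloperidol 0.75 mg/kg i.p. (in 8.5% lactic acid, pH 6) given 60 min before oral compound (0.1–56.6 mg/kg) or vehicle (10% Tween 80). Catalepsy tested 30 min later: forepaws placed on a horizontal bar 6 cm high; latency to remove paws timed, 30 s cutoff.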

| Compound | F [1] | Vdss [2] | t1/2 [3] | AUC [4] | Cmax [5] | AUC [6] | Activity [7] |
| --- | --- | --- | --- | --- | --- | --- | --- |
| Cl.O=C(Nc1ccc(N2C(=O)CC3(CCCCC3)C2=O)c(Cl)c1)c1ccccn1 | 24.6% | 5.5 L/kg | 1.56 h | 346 ng·h/mL | 18.3 ng/mL | 813 ng·h/mL |  |
| Cc1cc(C)n(-c2cc(NC(=O)CN3CCN(C)CC3)nc(-c3ccco3)n2)n1 |  |  |  |  |  |  | Active |
